We go through 9 compounds from ChEMBL document CHEMBL1144429, “Computational strategies in discovering novel non-nucleoside inhibitors of HIV-1 RT” (J Med Chem, 2005).

As a reminder, the EC50 is the concentration that produces a half-maximal response. Broadly, the CC50 is the concentration giving 50% cytotoxicity. A lower CC50 goes with greater toxicity to the cells. By IC50 is commonly meant the concentration at which inhibition is half-maximal.

Test [1] deals with MT4. Briefly: Concentration required to reduce HIV-1-induced cytopathic effect in MT-4 cells. The test is classed as functional, cell-based. Conditions: Homo sapiens; call rule not given here. An outline of the steps: (§1)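 MT-4 cells infected with HIV-1. The read-out is protection against virus-induced cytopathic effect. EC50 is the concentration giving a 50% reduction of the cytopathic effect. Uninfected MT-4 cytotoxicity was run in parallel.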
(In general: Cytopathic effects are the visible damage that an infection or toxin causes in cultured cells.)

Test [2] relates to MT4. Briefly: Ratio of CC50 to that of EC50. The test is classed as functional, Homo sapiens. An outline of the steps: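 Selectivity index is calculated as CC50/EC50. Both values come from the parallel MT-4 assays: cell viability for CC50 and protection from HIV-1-induced cytopathic effect for EC50.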
The subject of test [3] is MT4. Briefly: Cytotoxic concentration required to reduce MT-4 cell viability. The settings on record: Homo sapiens. The format is functional. The gist of the method: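 Viability of MT-4 cells was measured with compound alone, in parallel with the HIV-1 cytopathic-effect assay. CC50 is the concentration reducing MT-4 cell viability by 50%.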
The target in test [4] is Human immunodeficiency virus type 1 reverse transcriptase (Human immunodeficiency virus 1, UniProt Q72547). Briefly: Concentration required to inhibit in vitro RNA-dependent DNA polymerase activity of reverse transcriptase. The gist of the method:
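Recombinant HIV-1 RT. RNA-dependent DNA polymerase activity was measured in vitro. IC50 is the concentration inhibiting this polymerase activity by 50%.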

Test [5] relates to MT4. Briefly: Concentration required to reduce HIV-1-induced cytopathic effect in MT-4 cells; NA = not active. The format is functional, cell-based, Homo sapiens. The gist of the method:
as §1

The subject of test [6] is CCRF-CEM. Briefly: Concentration required to protect CEM cells against Mutant K103N Strain. The test is classed as functional, cell-based. The settings on record: Homo sapiens. The gist of the method: (§2)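 CEM cell cultures were infected with mutant HIV-1 strains, each carrying a single NNRTI-resistance mutation in RT. EC50 is the concentration protecting CEM cells against HIV-induced cytopathogenicity by 50%.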

Test [7] has as its system CCRF-CEM. Briefly: Concentration required to protect CEM cells against Mutant Y188H Strain. The format is functional, cell-based. The settings on record: Homo sapiens. The gist of the method:
as §2

For test [8], the system named is CCRF-CEM. Briefly: Concentration required to protect CEM cells against Mutant L100I Strain. The test is classed as functional, cell-based. The settings on record: Homo sapiens. The gist of the method: as §2
Test [9] concerns CCRF-CEM. Briefly: Concentration required to protect CEM cells against Mutant E138K Strain. The format is functional, cell-based. Conditions: Homo sapiens. An outline of the steps:
as §2

In test [10] the test system is CCRF-CEM. Briefly: Concentration required to protect CEM cells against Mutant Y181C Strain. The format is functional, cell-based. Conditions: Homo sapiens. The gist of the method:
as §2

The test system of test [11] is MT4. Briefly: Compound was tested for inhibition of the cytopathic effects of HIV-1 (IIIB) in MT-4 cells. The format is functional, cell-based. Conditions: Homo sapiens. The gist of the method:
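HIV-1-induced cytopathic effect measured in MT-4 cell cultures. EC50 is the concentration reducing the cytopathic effect by 50%. Cytotoxicity in MT-4 cells was run in parallel.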

The compound `Oc1nc2cc(Cl)ccc2n1Cc1c(F)cccc1F` gave an EC50 in the test on MT4 [1] of 29.6 µM. Moreover, the Ratio with MT4 [2] is over 14. In the test with MT4 [3], this compound came in with a CC50 of over 424 µM. In test [4], the 50% inhibitory concentration (IC50) came out at 60 µM.

`O=c1oc2ccc(Cl)cc2n1Cc1c(F)cccc1F` gave a 50% effective concentration (EC50) with MT4 [1] of 3.72 µM. In addition, the Ratio with MT4 [2] is over 91. Besides, the CC50 in the test with MT4 [3] was over 382 µM. Besides, in test [4], 20 µM corresponded to half-maximal inhibition (IC50).

`CC(C)c1ccc(Cn2c(O)nc3ccc(Cl)cc32)cc1` registered a 50% effective concentration (EC50) in the test on MT4 [1] of 2.83 µM. Moreover, the Ratio in the test on MT4 [2] is given as over 147. In addition, in the test with MT4 [3], the CC50 was over 415 µM. In addition, in test [4], the IC50 worked out at 16.2 µM.

In the test with MT4 [1], `Oc1nc2ccc(Cl)cc2n1Cc1c(Cl)cccc1Cl` displayed an EC50 of 3.79 µM. For the same compound, the Ratio in the test on MT4 [2] is given as 83. Half-maximal cytotoxicity in the test with MT4 [3] (CC50) was put at 315 µM. In addition, half-maximal inhibition in test [4] (IC50) required 7.5 µM.

The compound `Oc1nc2ccc(Cl)cc2n1Cc1cccc2ccccc12` displayed a concentration giving a half-maximal response (EC50) in the test with MT4 [1] of 0.87 µM. In addition, the Ratio in the test with MT4 [2] amounted to 57. Besides, it took 50 µM to reach half-maximal cytotoxicity in the test on MT4 [3] (CC50). For the same compound, the concentration for half-maximal inhibition (IC50) in test [4] is 12.7 µM.

In the test with MT4 [3], `Oc1nc2ccc(Cl)cc2n1CC1CCCCC1` gave a CC50 of 9.5 µM. In test [4], this compound displayed an IC50 of 50 µM. In the test with MT4 [5], the EC50 result was “Not Active”.

In the case of `Oc1nc2ccc(Cl)cc2n1Cc1ccc2ccccc2c1`, the concentration for a half-maximal effect (EC50) in the test on MT4 [1] was determined as 6.35 µM. The Ratio in the test with MT4 [2] is reported as over 64. In the test on MT4 [3], this compound showed a cytotoxic concentration (CC50) of over 405 µM. For the same compound, the IC50 in [4] amounted to 5.2 µM.

Turning to `O=c1[nH]c2ccc(Cl)cc2n1Cc1c(F)cccc1F`, the EC50 with CCRF-CEM [6] was over 20 µM; in the test on MT4 [1], 0.24 µM; in the test on CCRF-CEM [7], over 20 µM; with CCRF-CEM [8], 2 µM; in the test on CCRF-CEM [9], 2.9 µM; in the test with CCRF-CEM [10] it was over 20 µM. For the same compound, it took 0.24 µM to reach a half-maximal effect in the test on MT4 [11] (EC50). In the test on MT4 [2], the Ratio is over 1766. Also, the cytotoxic concentration (CC50) in the test on MT4 [3] was over 424 µM. 2.86 µM corresponded to half-maximal inhibition in test [4] (IC50).

On to `Fc1cccc(F)c1C1SCc2nc3ccccc3n21` (configuration not stated) [THIAZOLOBENZIMIDAZOLE], for which the concentration giving a half-maximal response (EC50) with CCRF-CEM [6] came to 15.6 µM; in the test with MT4 [1], 1.1 µM; in the test on CCRF-CEM [7] it was 4.16 µM; in the test with CCRF-CEM [8] it was 3.12 µM; with CCRF-CEM [9] it was 1.73 µM; in the test with CCRF-CEM [10] it was 13.8 µM. The compound further displayed a 50% effective concentration (EC50) in the test with MT4 [11] of 1.39 µM. Further, the Ratio in the test with MT4 [2] is recorded as 45. In the test with MT4 [3], this compound showed a CC50 of 50 µM. This compound returned a concentration for half-maximal inhibition (IC50) in [4] of 24.6 µM.
